Data reported in ChEMBL document CHEMBL1130380, “Studies on selection blockers. 5. Design, synthesis, and biological profile of sialyl Lewis x mimetics based on modified serine-glutamic acid dipeptides” (J Med Chem, 1997).

Tests used:
L-selectin [1] = biological target: T1, L-selectin (Mus musculus, UniProt P18337); assay: Blocking activity using seletin-IgG chimeras in a Selectin L competitive binding assay.
T1 sequence (P18337 whole entry): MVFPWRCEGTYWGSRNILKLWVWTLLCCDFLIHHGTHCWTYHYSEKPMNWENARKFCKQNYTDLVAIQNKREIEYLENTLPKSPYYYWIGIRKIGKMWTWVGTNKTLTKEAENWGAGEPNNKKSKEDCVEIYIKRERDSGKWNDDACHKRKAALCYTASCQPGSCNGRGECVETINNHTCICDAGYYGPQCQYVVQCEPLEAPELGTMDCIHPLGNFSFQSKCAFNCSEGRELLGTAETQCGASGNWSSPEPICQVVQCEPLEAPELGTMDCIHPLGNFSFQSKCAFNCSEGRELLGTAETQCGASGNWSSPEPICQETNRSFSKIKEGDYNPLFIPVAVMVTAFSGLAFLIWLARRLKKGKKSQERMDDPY
In short: (§1)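 Selectin-Ig fusion protein is premixed for 30 min at room temperature with biotin-anti-human IgG (Fc) and streptavidin-alkaline phosphatase (each 1:500 in 1% BSA-PBS). The complex is preincubated 30 min with test compound (final 100, 25, 6.25, 1.56 µM; 10 mM water stock). It is then bound 45 min at 37 °C to wells coated with sLex-pentaceramide and blocked with 5% BSA. Read-out is p-nitrophenylphosphate absorbance, expressed as % binding versus controls.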

P-selectin [2] = biological target: T2, P-selectin (Mus musculus, UniProt Q01102); assay: Blocking activity using seletin-IgG chimeras in a Selectin P competitive binding assay.; in short: as §1
T2 sequence (Q01102 whole entry): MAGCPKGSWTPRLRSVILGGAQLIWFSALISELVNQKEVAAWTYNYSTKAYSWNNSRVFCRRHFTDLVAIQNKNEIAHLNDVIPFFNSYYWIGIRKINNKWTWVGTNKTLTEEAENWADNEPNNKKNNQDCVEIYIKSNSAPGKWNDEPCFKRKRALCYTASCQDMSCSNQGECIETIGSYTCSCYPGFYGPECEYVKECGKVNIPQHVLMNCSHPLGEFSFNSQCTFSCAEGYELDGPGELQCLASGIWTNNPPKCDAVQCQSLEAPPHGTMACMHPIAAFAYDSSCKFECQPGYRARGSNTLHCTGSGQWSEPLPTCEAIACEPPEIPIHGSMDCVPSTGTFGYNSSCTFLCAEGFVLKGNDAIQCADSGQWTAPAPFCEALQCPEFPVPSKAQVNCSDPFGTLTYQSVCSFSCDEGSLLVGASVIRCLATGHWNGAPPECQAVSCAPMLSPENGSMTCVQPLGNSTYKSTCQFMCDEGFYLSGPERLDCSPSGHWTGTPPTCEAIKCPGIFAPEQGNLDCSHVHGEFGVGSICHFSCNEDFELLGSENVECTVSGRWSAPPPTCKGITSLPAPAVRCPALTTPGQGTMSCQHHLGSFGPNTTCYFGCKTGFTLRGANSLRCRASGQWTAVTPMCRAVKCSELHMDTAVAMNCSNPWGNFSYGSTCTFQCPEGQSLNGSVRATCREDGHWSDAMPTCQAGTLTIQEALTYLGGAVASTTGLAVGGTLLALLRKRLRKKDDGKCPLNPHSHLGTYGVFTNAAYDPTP

E-selectin = biological target: T3, E-selectin (Mus musculus, UniProt Q00690); assay: In vitro inhibitory activity against Selectin E-sialyl Lewis X (sLex) binding
T3 sequence (Q00690 whole entry): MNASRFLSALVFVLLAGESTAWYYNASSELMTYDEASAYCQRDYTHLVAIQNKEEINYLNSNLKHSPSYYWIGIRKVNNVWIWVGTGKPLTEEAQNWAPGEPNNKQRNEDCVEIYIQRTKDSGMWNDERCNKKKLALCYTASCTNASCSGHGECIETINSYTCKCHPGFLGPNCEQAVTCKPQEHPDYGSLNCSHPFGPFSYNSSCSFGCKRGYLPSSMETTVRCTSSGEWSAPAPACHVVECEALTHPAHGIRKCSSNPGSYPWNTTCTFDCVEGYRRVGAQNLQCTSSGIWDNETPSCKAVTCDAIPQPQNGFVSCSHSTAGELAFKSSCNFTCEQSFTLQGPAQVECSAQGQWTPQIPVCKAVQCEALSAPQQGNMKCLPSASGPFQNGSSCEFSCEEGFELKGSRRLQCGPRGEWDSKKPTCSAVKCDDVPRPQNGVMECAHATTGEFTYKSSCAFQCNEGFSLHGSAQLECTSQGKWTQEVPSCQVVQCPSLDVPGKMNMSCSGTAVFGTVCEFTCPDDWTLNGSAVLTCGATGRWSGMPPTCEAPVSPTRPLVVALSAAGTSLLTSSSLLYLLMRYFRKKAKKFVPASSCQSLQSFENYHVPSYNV
In short: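 sLex-pentaceramide (100 pmol/well) dried onto wells, blocked with 5% BSA-PBS 1 h RT. E-selectin-Ig fusion premixed 30 min RT with biotin-anti-human IgG(Fc)/streptavidin-alkaline phosphatase. Compounds (water stock 10 mM; final 100, 25, 6.25, 1.56 µM) preincubated with complex 30 min RT, then added to wells 45 min at 37 °C. Read-out: p-nitrophenylphosphate in diethanolamine pH 9.8; % binding versus no-compound control, background without selectin-Ig.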

L-selectin [3] = biological target: T1, L-selectin; assay: Blocking activity using selectin-IgG chimeras in a Selectin L competitive binding assay.; in short: as §1
P-selectin [4] = biological target: T2, P-selectin; assay: Blocking activity using selectin-IgG chimeras in a Selectin P competitive binding assay.; in short: as §1

SMILES	IC50 (L-selectin [1])	IC50 (P-selectin [2])	IC50 (E-selectin)	IC50 (L-selectin [3])	IC50 (P-selectin [4])
CCCCCCCCCCCCCCC(CCCCCCCCCCCCCC)CO[C@@H]1O[C@H](CO)[C@@H](O[C@@H]2O[C@H](CO)[C@H](O)[C@H](OS(=O)(=O)O)[C@H]2O)[C@H](O[C@@H]2O[C@@H](C)[C@@H](O)[C@@H](O)[C@@H]2O)[C@H]1O	30 µM	100 µM	280 µM		
CCCCCCCCCCCCCCC(CCCCCCCCCCCCCC)C(=O)N[C@@H](CO[C@@H]1O[C@@H](C)[C@@H](O)[C@H](O)[C@@H]1O)C(=O)N[C@H](CCC(=O)O)C(=O)NC	9.4 µM	0.7 µM	5.5 µM		
CCCCCCCCCCCCCCC(CCCCCCCCCCCCCC)C(=O)N[C@@H](CO[C@@H]1O[C@@H](C)[C@@H](O)[C@H](O)[C@@H]1O)C(=O)N[C@@H](CCC(=O)O)C(=O)NC	18 µM	2.1 µM	> 1000 µM		
CCCCCCCCCCCCCCC(CCCCCCCCCCCCCC)C(=O)N[C@H](CO[C@@H]1O[C@@H](C)[C@@H](O)[C@H](O)[C@@H]1O)C(=O)N[C@@H](CCC(=O)O)C(=O)NC	6 µM	0.5 µM	13 µM		

Results, then the compound that gave them:

IC50 (L-selectin [1])	IC50 (P-selectin [2])	IC50 (E-selectin)	IC50 (L-selectin [3])	IC50 (P-selectin [4])	SMILES
> 1000 µM	> 1000 µM	600 µM			CC(=O)N[C@H]1[C@H]([C@H](O)[C@H](O)CO)O[C@@](O[C@H]2[C@@H](O)[C@@H](CO)O[C@@H](O[C@@H]([C@H](O[C@@H]3O[C@@H](C)[C@@H](O)[C@@H](O)[C@@H]3O)[C@H](C=O)NC(C)=O)[C@H](O)CO)[C@@H]2O)(C(=O)O)C[C@@H]1O [SIALYL LEWIS X]
		> 1000 µM	39 µM	1.9 µM	CCCCCCCCCCCCCCC(CCCCCCCCCCCCCC)C(=O)N[C@H](CO[C@@H]1O[C@@H](C)[C@@H](O)[C@H](O)[C@@H]1O)C(=O)N[C@H](CCC(=O)O)C(=O)NC
